Results reported in ChEMBL document CHEMBL1133716, “AMP deaminase inhibitors. 3. SAR of 3-(carboxyarylalkyl)coformycin aglycon analogues” (J Med Chem, 2000).

Experiments:
[1] = Inhibitory activity against porcine heart Adenylate deaminase (AMPDA); parameters: species or system Sus scrofa
Outline: (§1)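 Values are reported as Ki against porcine heart AMPDA, determined by a procedure described in earlier work.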

Adenosine deaminase [2] = target: T1, Adenosine deaminase (Bos taurus, UniProt P56658); test: Inhibitory activity against calf intestinal Adenosine deaminase (ADA)
T1 sequence (P56658 whole entry): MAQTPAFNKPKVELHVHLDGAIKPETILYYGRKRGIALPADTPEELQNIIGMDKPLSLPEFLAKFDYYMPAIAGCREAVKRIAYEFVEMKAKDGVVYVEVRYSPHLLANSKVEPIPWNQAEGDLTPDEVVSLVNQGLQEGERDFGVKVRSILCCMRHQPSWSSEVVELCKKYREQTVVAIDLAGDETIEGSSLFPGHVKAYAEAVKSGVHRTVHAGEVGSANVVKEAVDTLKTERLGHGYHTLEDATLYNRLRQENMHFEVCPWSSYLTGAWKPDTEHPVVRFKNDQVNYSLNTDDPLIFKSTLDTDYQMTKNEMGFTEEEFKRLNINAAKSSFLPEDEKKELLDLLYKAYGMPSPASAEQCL

Adenosine deaminase [3] = target: T1, Adenosine deaminase; test: Compound was evaluated for its inhibitory activity against calf intestinal Adenosine deaminase (ADA)
[4] = Compound was evaluated for its inhibitory activity against porcine heart adenylate deaminase (AMPDA); parameters: species or system Sus scrofa; outline: as §1

| Structure (SMILES) | Ki [1] | Ki (Adenosine deaminase [2]) | Ki (Adenosine deaminase [3]) | Ki [4] |
| --- | --- | --- | --- | --- |
| O=C(O)c1ccc(CO)c(CCn2cnc3c2NC=NCC3O)c1 (stereo unspecified) | 0.35 µM | > 7.5 µM |  |  |
| O=C(O)c1cccc(C#CCn2cnc3c2NC=NCC3O)c1 (stereo unspecified) | > 125 µM | 2.3 µM |  |  |
| COC(=O)c1ccc(OC)c(CCn2cnc3c2NC=NCC3O)c1 (stereo unspecified) | 21 µM | > 7.5 µM |  |  |
| COC(=O)c1ccccc1OCCn1cnc2c1NC=NCC2O (stereo unspecified) | 60.6 µM | 2.3 µM |  |  |
| O=C(O)c1ccc(Cn2cnc3c2NC=NCC3O)cc1 (stereo unspecified) | > 125 µM | > 7.5 µM |  |  |
| Cc1ccc(CCn2cnc3c2NC=NCC3O)cc1C(=O)O (stereo unspecified) | 0.57 µM | > 7.5 µM |  |  |
| CC(C)c1cccc(C(=O)O)c1CCCn1cnc2c1NC=NCC2O (stereo unspecified) | 83.1 µM | > 7.5 µM |  |  |
| CCCc1ccc(C(=O)O)cc1CCn1cnc2c1NC=NCC2O (stereo unspecified) | 0.19 µM | > 7.5 µM |  |  |
| O=C(O)c1cc(CCn2cnc3c2NC=NCC3O)cc(-c2cccc(Cl)c2)c1 (stereo unspecified) | 0.18 µM | > 7.5 µM |  |  |
| O=C(O)c1ccccc1OCCn1cnc2c1NC=NCC2O (stereo unspecified) | 31.3 µM | 270 µM |  |  |
| COC(=O)c1ccccc1SCCn1cnc2c1NC=NCC2O (stereo unspecified) | 37.9 µM | 11.9 µM |  |  |
| Cc1ccc(CCCn2cnc3c2NC=NCC3O)c(C(=O)O)c1 (stereo unspecified) | 11.8 µM | > 7.5 µM |  |  |
| Cc1ccc(C(=O)OCc2ccccc2)cc1CCn1cnc2c1NC=NCC2O (stereo unspecified) | 8.1 µM | 2.6 µM |  |  |
| CCCc1ccc(C(=O)OC)cc1CCn1cnc2c1NC=NCC2O (stereo unspecified) | 14 µM | 3.8 µM |  |  |
| O=C(O)c1cc(Br)cc(CCn2cnc3c2NC=NCC3O)c1 (stereo unspecified) | 0.08 µM | > 7.5 µM |  |  |
| COC(=O)c1ccccc1CCCn1cnc2c1NC=NCC2O (stereo unspecified) | 32.7 µM | 0.16 µM |  |  |
| COC(=O)c1ccc(C)cc1CCCn1cnc2c1NC=NCC2O (stereo unspecified) | 38 µM | 0.06 µM |  |  |
| O=C(O)Cc1cccc(CCn2cnc3c2NC=NCC3O)c1 (stereo unspecified) | 44.1 µM | > 500 µM |  |  |
| COC(=O)c1cccc(CCCn2cnc3c2NC=NCC3O)c1 (stereo unspecified) | 24.3 µM | 0.16 µM |  |  |
| O=C(O)c1cc(CCn2cnc3c2NC=NCC3O)cs1 (stereo unspecified) | 2.2 µM | > 7.5 µM |  |  |
| COC(=O)c1ccc(OC)c(CCCn2cnc3c2NC=NCC3O)c1 (stereo unspecified) | 52.8 µM | 0.13 µM |  |  |

| Structure (SMILES) | Ki [1] | Ki (Adenosine deaminase [2]) | Ki (Adenosine deaminase [3]) | Ki [4] |
| --- | --- | --- | --- | --- |
| CCOC(=O)c1cc(CCn2cnc3c2NC=NCC3O)ccc1C (stereo unspecified) | 12 µM | > 7.5 µM |  |  |
| Cc1ccc(C(=O)O)cc1CCn1cnc2c1NC=NCC2O (stereo unspecified) | 0.1 µM | > 100 µM |  |  |
| O=C(O)c1cccc(CCn2cnc3c2NC=NCC3O)c1 (stereo unspecified) | 0.51 µM | > 7.5 µM |  |  |
| COC(=O)c1c(F)cccc1CCCn1cnc2c1NC=NCC2O (stereo unspecified) | 1.5 µM | 0.32 µM |  |  |
| O=C(O)c1cc(CCn2cnc3c2NC=NCC3O)cc(-c2ccc(Cl)cc2)c1 (stereo unspecified) | 0.29 µM | > 7.5 µM |  |  |
| COC(=O)c1cc(C)ccc1CCCn1cnc2c1NC=NCC2O (stereo unspecified) | 1.6 µM | 0.04 µM |  |  |
| O=C(O)c1ccc(Cn2cnc3c2NC=NCC3O)o1 (stereo unspecified) | 72 µM | > 3.4 µM |  |  |
| O=C(O)c1cc(CCn2cnc3c2NC=NCC3O)ccc1Cl (stereo unspecified) | 0.22 µM | > 7.5 µM |  |  |
| COC(=O)Cc1ccc(Cn2cnc3c2NC=NCC3O)cc1 (stereo unspecified) | 92.6 µM | 6.7 µM |  |  |
| O=C(O)c1cc(CCn2cnc3c2NC=NCC3O)ccc1F (stereo unspecified) | 0.16 µM | > 7.5 µM |  |  |
| CCOC(=O)c1cc(CC)cc(CCn2cnc3c2NC=NCC3O)c1 (stereo unspecified) | 6.6 µM | 8.9 µM |  |  |
| O=C(O)c1cccc(OCCn2cnc3c2NC=NCC3O)c1 (stereo unspecified) | 31.8 µM | > 7.5 µM |  |  |
| CNOC(=O)c1ccc(C)c(CCCn2cnc3c2NC=NCC3O)c1 (stereo unspecified) |  |  | 0.05 µM | 19.8 µM |
| COC(=O)c1cccc(C(C)C)c1CCCn1cnc2c1NC=NCC2O (stereo unspecified) | 14 µM | > 7.5 µM |  |  |
| CCc1ccc(C(=O)O)cc1CCn1cnc2c1NC=NCC2O (stereo unspecified) | 0.08 µM | > 7.5 µM |  |  |
| O=C(O)Cc1cccc(Cn2cnc3c2NC=NCC3O)c1 (stereo unspecified) | 11.2 µM | > 7.5 µM |  |  |
| CCOC(=O)Cc1cccc(Cn2cnc3c2NC=NCC3O)c1 (stereo unspecified) | 15.9 µM | 5.6 µM |  |  |
| COC(=O)c1ccc2ccccc2c1CCCn1cnc2c1NC=NCC2O (stereo unspecified) | 8.3 µM | 0.18 µM |  |  |
| COC(=O)c1ccc(C)c(CCCn2cnc3c2NC=NCC3O)c1 (stereo unspecified) | 22 µM | 0.08 µM |  |  |
| O=C(O)c1cc(CCn2cnc3c2NC=NCC3O)cc(-c2ccc(F)cc2)c1 (stereo unspecified) | 0.19 µM | > 7.5 µM |  |  |
| COc1ccc(C(=O)O)cc1CCn1cnc2c1NC=NCC2O (stereo unspecified) | 0.48 µM | > 7.5 µM |  |  |

| Structure (SMILES) | Ki [1] | Ki (Adenosine deaminase [2]) | Ki (Adenosine deaminase [3]) | Ki [4] |
| --- | --- | --- | --- | --- |
| CCOC(=O)c1ccc(C)c(CCn2cnc3c2NC=NCC3O)c1 (stereo unspecified) | 11 µM | > 7.5 µM |  |  |
| O=C(O)c1ccc(CCn2cnc3c2NC=NCC3O)s1 (stereo unspecified) | 9.5 µM | > 7.5 µM |  |  |
| COc1ccc(C(=O)O)cc1CCCn1cnc2c1NC=NCC2O (stereo unspecified) | 4.2 µM | 5.6 µM |  |  |
| Cc1ccc(C(=O)O)cc1CCCn1cnc2c1NC=NCC2O (stereo unspecified) | 5.2 µM | 1.2 µM |  |  |
| O=C(O)c1sccc1CCCn1cnc2c1NC=NCC2O (stereo unspecified) | 4.8 µM | 1.4 µM |  |  |
| CCOC(=O)c1cc(Br)cc(CCn2cnc3c2NC=NCC3O)c1 (stereo unspecified) | 2.7 µM | > 7.5 µM |  |  |
| COC(=O)c1cccc(CCn2cnc3c2NC=NCC3O)c1 (stereo unspecified) | 16 µM | > 7.5 µM |  |  |
| COC(=O)c1ccc(Cn2cnc3c2NC=NCC3O)cc1 (stereo unspecified) | 170 µM | 8.7 µM |  |  |
| O=C(O)c1ccc2ccccc2c1CCCn1cnc2c1NC=NCC2O (stereo unspecified) | 6.3 µM | 1.8 µM |  |  |
| O=C(O)c1ccccc1SCCn1cnc2c1NC=NCC2O (stereo unspecified) | 4.5 µM | > 500 µM |  |  |
| O=C(O)c1ccccc1CCCn1cnc2c1NC=NCC2O (stereo unspecified) | 12.5 µM | 6.1 µM |  |  |
| O=C(O)Cc1ccc(Cn2cnc3c2NC=NCC3O)cc1 (stereo unspecified) | 92.2 µM | > 500 µM |  |  |
| CCc1cc(CCn2cnc3c2NC=NCC3O)cc(C(=O)O)c1 (stereo unspecified) | 0.06 µM | > 7.5 µM |  |  |
| CC(C)c1cccc(C(=O)O)c1SCCn1cnc2c1NC=NCC2O (stereo unspecified) | > 125 µM | > 7.5 µM |  |  |
| O=C(O)c1c(F)cccc1CCCn1cnc2c1NC=NCC2O (stereo unspecified) | 9 µM | > 7.5 µM |  |  |
| Cc1ccc(C(=O)O)c(CCCn2cnc3c2NC=NCC3O)c1 (stereo unspecified) | 24 µM | 5.2 µM |  |  |
| COC(=O)c1ccc(CCn2cnc3c2NC=NCC3O)cc1 (stereo unspecified) | 160 µM | 81 µM |  |  |
| O=C(O)c1ccc(CCCn2cnc3c2NC=NCC3O)o1 (stereo unspecified) | 13.3 µM | > 7.5 µM |  |  |
| O=C(O)c1cc(CCn2cnc3c2NC=NCC3O)cc(-c2ccccc2)c1 (stereo unspecified) | 0.07 µM | > 7.5 µM |  |  |
| O=C(O)c1cccc(CCCn2cnc3c2NC=NCC3O)c1 (stereo unspecified) | 23.5 µM | 2.4 µM |  |  |
| CCOC(=O)c1cc(CCn2cnc3c2NC=NCC3O)cc(-c2ccccc2)c1 (stereo unspecified) | 18 µM | > 7.5 µM |  |  |
